Data set [1] has as its target T1, Protein mono-ADP-ribosyltransferase PARP12 (Homo sapiens, UniProt Q9H0J9).
T1 sequence (Q9H0J9 whole entry): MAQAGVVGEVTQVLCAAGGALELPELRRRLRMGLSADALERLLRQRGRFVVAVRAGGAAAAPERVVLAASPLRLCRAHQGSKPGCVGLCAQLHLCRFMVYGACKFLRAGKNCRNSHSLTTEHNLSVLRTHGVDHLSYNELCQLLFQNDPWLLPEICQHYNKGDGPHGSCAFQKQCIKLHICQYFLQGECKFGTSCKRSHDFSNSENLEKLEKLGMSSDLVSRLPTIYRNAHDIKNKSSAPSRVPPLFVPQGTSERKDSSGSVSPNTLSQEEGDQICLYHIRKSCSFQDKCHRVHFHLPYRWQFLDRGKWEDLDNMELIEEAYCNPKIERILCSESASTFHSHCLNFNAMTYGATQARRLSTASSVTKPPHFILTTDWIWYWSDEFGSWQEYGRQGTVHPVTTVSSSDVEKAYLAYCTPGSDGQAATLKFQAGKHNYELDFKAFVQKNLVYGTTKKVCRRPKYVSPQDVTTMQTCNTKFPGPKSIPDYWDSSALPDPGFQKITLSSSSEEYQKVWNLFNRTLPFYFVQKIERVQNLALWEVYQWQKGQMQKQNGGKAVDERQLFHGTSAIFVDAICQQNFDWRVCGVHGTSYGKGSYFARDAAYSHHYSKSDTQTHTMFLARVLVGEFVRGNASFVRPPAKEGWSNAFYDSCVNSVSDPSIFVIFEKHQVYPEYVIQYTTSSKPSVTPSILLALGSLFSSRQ
Kind of data set: Inhibition of PARP12 (unknown origin).

Data set [2] concerns the target Poly [ADP-ribose] polymerase 1 (Homo sapiens, UniProt P09874). The experiment in a line: Inhibition of full length recombinant human N-terminal GST-tagged PARP1 expressed in Baculovirus infected Sf9 cells using TACS-Sapphire as substrate measured after 1 hr by colorimetric assay. The conditions noted are these: read-out: IC50.
The target of data set [3] is Poly [ADP-ribose] polymerase 2 (Homo sapiens, UniProt Q9UGN5). Kind of data set: Inhibition of recombinant human N-terminal GST-tagged PARP2 (2 to 583 residues) expressed in baculovirus infected Sf9 cells measured after 1 hr by chemiluminescence assay.
Chain of Poly [ADP-ribose] polymerase 2 (Q9UGN5 whole entry, the tested form may be a part): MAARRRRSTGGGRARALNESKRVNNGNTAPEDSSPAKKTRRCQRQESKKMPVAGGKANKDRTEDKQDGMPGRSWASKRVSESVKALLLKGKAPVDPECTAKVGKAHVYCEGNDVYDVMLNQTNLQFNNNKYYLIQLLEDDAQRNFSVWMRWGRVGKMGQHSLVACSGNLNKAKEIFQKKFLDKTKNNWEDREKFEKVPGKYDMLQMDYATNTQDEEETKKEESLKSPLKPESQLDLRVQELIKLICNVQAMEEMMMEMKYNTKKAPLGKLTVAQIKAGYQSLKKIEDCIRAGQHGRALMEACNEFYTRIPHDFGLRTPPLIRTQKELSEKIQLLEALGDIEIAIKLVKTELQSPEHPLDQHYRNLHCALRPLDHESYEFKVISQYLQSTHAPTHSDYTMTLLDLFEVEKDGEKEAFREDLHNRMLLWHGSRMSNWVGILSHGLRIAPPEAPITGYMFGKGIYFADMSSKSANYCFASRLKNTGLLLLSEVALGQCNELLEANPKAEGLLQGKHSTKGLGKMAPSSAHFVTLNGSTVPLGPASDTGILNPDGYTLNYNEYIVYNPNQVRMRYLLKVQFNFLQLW
For data set [4], the target named is Protein mono-ADP-ribosyltransferase PARP4 (Homo sapiens, UniProt Q9UKK3). Kind of data set: Inhibition of PARP4 (unknown origin).
Chain of Protein mono-ADP-ribosyltransferase PARP4 (Q9UKK3 whole entry): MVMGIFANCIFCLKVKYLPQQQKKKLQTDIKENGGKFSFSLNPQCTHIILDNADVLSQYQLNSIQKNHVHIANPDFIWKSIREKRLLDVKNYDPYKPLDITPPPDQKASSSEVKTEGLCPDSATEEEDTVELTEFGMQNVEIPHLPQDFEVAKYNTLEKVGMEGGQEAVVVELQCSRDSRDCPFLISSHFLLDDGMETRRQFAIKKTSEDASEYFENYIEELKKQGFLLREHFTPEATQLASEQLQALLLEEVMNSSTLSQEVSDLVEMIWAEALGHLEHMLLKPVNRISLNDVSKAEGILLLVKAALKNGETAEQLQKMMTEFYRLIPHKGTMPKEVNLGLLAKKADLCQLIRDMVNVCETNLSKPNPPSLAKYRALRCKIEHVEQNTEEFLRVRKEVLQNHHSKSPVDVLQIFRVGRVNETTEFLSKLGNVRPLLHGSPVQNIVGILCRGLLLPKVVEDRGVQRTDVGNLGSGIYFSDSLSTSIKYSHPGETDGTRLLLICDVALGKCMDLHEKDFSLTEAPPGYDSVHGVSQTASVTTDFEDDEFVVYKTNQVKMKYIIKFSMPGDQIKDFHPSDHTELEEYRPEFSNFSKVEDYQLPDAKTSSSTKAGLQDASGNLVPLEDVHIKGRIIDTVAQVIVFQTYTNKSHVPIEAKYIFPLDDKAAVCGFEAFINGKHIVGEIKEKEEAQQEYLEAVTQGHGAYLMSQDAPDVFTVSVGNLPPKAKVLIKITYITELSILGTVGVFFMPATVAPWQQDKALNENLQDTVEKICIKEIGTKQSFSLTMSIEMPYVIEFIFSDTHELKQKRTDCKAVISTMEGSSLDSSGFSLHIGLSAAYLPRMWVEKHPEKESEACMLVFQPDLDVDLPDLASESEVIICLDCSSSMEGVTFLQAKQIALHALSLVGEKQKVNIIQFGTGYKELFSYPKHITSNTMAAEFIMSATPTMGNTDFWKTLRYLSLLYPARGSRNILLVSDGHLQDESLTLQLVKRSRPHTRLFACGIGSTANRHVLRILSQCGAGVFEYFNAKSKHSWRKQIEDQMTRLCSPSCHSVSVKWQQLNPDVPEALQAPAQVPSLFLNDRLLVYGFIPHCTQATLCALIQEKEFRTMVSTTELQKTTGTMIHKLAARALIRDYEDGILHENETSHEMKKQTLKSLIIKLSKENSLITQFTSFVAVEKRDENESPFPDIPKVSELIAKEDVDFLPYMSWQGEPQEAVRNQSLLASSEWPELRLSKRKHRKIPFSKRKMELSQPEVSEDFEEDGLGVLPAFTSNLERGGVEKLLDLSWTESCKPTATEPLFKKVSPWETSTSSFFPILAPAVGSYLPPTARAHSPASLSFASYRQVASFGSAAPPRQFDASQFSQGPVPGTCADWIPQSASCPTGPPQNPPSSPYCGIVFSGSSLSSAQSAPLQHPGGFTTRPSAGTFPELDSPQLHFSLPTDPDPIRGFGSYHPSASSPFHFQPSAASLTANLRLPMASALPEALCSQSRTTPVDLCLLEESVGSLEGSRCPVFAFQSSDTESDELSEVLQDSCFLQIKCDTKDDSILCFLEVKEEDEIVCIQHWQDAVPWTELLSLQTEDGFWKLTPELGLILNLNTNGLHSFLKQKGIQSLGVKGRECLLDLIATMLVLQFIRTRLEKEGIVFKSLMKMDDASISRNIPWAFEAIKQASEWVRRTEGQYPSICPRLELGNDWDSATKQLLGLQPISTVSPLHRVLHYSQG
For data set [5], the target named is T2, Protein mono-ADP-ribosyltransferase PARP15 (Homo sapiens, UniProt Q460N3).
T2 sequence (Q460N3 whole entry): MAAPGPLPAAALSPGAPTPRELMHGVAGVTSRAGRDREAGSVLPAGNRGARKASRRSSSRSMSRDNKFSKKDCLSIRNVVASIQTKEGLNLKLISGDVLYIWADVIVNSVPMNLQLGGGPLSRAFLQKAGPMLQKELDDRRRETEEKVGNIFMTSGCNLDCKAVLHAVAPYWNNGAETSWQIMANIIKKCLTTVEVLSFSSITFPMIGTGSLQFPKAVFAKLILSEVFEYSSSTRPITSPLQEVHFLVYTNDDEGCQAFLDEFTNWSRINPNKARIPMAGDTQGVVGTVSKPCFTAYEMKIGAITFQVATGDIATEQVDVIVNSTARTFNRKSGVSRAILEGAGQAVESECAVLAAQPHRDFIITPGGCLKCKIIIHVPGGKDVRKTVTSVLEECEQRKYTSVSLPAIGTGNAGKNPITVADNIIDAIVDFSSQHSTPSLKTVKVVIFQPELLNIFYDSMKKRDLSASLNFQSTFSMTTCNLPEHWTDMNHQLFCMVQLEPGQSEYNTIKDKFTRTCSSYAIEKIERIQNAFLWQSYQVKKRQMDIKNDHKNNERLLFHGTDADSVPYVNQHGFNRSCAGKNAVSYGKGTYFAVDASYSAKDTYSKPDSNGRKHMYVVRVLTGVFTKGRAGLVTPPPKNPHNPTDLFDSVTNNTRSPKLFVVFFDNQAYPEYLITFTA
The experiment in a line: Inhibition of PARP15 (unknown origin).

For data set [6], the target named is T3, Protein mono-ADP-ribosyltransferase PARP16 (Homo sapiens, UniProt Q8N5Y8).
T3 sequence (Q8N5Y8 whole entry): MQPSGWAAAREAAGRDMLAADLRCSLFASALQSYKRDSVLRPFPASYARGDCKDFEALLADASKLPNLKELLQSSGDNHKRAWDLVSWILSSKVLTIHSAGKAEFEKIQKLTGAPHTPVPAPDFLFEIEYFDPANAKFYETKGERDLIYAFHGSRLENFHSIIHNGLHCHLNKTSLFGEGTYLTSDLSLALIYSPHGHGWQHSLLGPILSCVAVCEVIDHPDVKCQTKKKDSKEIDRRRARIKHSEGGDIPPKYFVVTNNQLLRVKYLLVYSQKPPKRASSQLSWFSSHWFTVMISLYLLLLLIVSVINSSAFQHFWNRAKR
Kind of data set: Inhibition of PARP16 (unknown origin).

In another data set the test system is HEK293. The experiment in a line: Cytotoxicity against HEK293 cells by light microscopic analysis. The data set is classed as cell-based. Particulars: human. In outline: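 Viability of TCF/LEF reporter HEK293 cells was checked by light microscopy during the Wnt-signaling reporter assay.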
The test system of another data set is DLD-1. The experiment in a line: Anti-proliferative activity against human DLD1 cells assessed as inhibition of colony formation at 100 nM measured after 18 days under normal serum condition by trypan blue staining based light microscopic analysis. The data set is classed as functional, cell-based. In outline: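 DLD-1 colony-forming assay under normal serum: 1000 cells/well, with 1.0 µM or 100 nM compound, or a 1% DMSO (v/v) vehicle control. Colonies were counted, n = 3.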

For data set [7], the species on record is Mus musculus. Kind of data set: Inhibition of TNKS in mouse 3T3L1 cells assessed as upregulation of GLUT4 by measuring increase in insulin-stimulated glucose uptake at 100 nM using 2-deoxy-D-[2,6-3H]glucose as substrate pretreated for 1 hr followed by insulin stimulation for 30 mins and subsequent addition of substrate measured after 5 mins by scintillation counter. It is filed as cell-based. Also on record: scale not given: the % may be the effect or the level left. In outline: (§1)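 3T3-L1 fibroblasts were grown in DMEM and differentiated to adipocytes with insulin, dexamethasone and isobutylmethylxanthine, then used 10-12 d later. Cells were serum-starved 2 h at 37°C and given compound for 1 h. After KRH washes (pH 7.4), cells were held 30 min with compound, with or without 100 nM insulin. 2-Deoxy-D-[2,6-³H]glucose was added for 5 min.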

For data set [8], the species on record is Mus musculus. The experiment in a line: Inhibition of TNKS in mouse 3T3L1 cells assessed as upregulation of GLUT4 by measuring increase in insulin-stimulated glucose uptake at 1 uM using 2-deoxy-D-[2,6-3H]glucose as substrate pretreated for 1 hr followed by insulin stimulation for 30 mins and subsequent addition of substrate measured after 5 mins by scintillation counter. It is filed as cell-based. Also on record: scale not given: the % may be the effect or the level left. The method, boiled down: as §1

SMILES strings stand for the structures. Active and inactive are the calls of the source. The calls are words filed in the database; no cut-off is given here.

Chain of Poly [ADP-ribose] polymerase 1 (P09874 whole entry, the tested form may be a part): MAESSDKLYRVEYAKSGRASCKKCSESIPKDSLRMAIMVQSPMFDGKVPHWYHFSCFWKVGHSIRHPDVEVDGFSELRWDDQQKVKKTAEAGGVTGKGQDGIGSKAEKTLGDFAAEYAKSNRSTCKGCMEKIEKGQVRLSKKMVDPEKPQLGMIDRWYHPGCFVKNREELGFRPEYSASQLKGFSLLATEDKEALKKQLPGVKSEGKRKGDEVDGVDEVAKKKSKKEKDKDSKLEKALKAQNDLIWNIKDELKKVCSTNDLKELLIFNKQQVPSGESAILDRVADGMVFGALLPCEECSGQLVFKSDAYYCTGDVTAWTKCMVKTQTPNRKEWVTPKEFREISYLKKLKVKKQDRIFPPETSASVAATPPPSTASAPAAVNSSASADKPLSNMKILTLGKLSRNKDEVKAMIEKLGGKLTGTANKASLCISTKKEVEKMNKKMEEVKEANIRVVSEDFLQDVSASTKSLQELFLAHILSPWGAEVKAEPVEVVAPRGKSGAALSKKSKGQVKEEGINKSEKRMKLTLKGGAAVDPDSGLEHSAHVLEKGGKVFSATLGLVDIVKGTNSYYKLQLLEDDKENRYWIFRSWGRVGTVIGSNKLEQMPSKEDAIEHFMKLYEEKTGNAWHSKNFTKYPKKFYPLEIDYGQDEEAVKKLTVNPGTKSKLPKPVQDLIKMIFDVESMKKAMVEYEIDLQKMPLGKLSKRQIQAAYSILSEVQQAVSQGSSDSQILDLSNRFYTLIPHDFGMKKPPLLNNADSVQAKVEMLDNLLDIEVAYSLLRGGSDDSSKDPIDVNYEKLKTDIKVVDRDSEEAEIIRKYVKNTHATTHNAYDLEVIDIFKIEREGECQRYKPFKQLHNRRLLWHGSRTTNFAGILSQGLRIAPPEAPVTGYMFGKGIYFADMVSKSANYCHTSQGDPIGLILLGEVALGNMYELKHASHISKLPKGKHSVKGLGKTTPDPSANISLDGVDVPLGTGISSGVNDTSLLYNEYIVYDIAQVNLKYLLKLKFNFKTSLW

As for `O=C(CCc1nc2ccccc2c(=O)[nH]1)Nc1ccc(C(=O)Nc2cccc3cccnc23)cc1`, the half-maximal inhibitory concentration (IC50) in [1] was above 100 µM; in data set [2], 8.2 µM; in data set [3], 6.9 µM; in data set [4], 69 µM; in [5], above 100 µM; in data set [6], above 100 µM. Besides, the Activity result in the data set on HEK293 was “Non-Toxic”; in the data set filed under Mus musculus [7], 40%; in the data set listed under Mus musculus [8] it was 20%. In addition, the inhibition entry with DLD-1 is “Active”.

Regarding `Cc1cccc2c(=O)[nH]c(CCC(=O)Nc3ccc(C(=O)Nc4cccc5cccnc45)cc3)nc12`, the IC50 in data set [1] is above 100 µM; in [2], 6.5 µM; in [3], 11.6 µM; in data set [4], 65 µM; in [5], above 100 µM; in data set [6] it was above 100 µM. In addition, the figures for the Activity entry in the data set on HEK293, in the data set listed under Mus musculus [7] and in the data set filed under Mus musculus [8] were “Non-Toxic”, 20% and 20%, respectively. The inhibition entry in the data set with DLD-1 was “Active”.

These data come from ChEMBL document CHEMBL4002591 (J Med Chem, 2017).
